# Source: PubChem
# DENV2 CPE rescue: inhibitors of DENV2 cytopathic effect | DENV2-infected cells, cytopathic effect rescue, plate reader | CPE inhibition, % at 9.99 µM | 350,000 tested, 1.7% active | AID 651640; in the data active = CPE inhibition above about 20%, passing the limit was not always enough; tested in BHK-21 cells;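 also: 0% = median of neutral control wells and 100% = median of positive control wells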
# Env fusion inh: HIV envelope-mediated fusion inhibition; 360,000 tested, 1.1% active; HeLa-JRFL Env/CEM21 cell fusion, luciferase; inhibition, % at 12.3 µM;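 active = mean replicate inhibition score of at least 50 and every replicate individually at or above 50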;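 also: 0% = plate neutral controls and 100% = maraviroc near 300 nM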
# Ecoli rRNA inh: selective bacterial rRNA inhibition in E. coli. E. coli WT GFP vs humanized-ribosome RFP mutants, fluorescence, 24 h; hits give low values; DMSO median 0, no signal -100. 350,000 tested, 1.6% active. GFP signal change (wild-type ribosome), % (test concentration not listed). AID 720706;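 active = significant combined selectivity score with lowered wild-type GFP, culture density cut under 30%, mutant RFP and density less affected; inactive = any of these conditions unmet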
# PGC1a acetyl inh: modulators of PGC1a acetylation; U2OS PGC1a acetylation, AlphaScreen anti-acetyl-lysine; with virally co-expressed GCN5 acetyltransferase; inhibition, % at 15.6 µM; 350,000 tested, 0.17% active;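 active = every replicate shows inhibition of at least 40%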;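 also: 0% = neutral control wells and 100% = positive control wells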
# FN deposit inh: fibronectin deposition inhibition; AH1F fibroblasts, Alexa488-fibronectin deposition fluorescence, overnight; AID 743247; inhibition, % at 12.6 µM; 350,000 tested, 0.086% active;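 active = mean inhibition across replicates of 30% or more, regardless of how many single replicates reach that level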;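 also: positive control wells lacked labelled fibronectin entirely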
#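 Schedule: 1 h cell adhesion before compound, then overnight fibronectin incubation; test system: AH1F fibroblast monolayer depositing Alexa488-labelled fibronectin into matrix; quantity: 10000 AH1F cells per well; probe or stimulus: fluorescent fibronectin at 24 nM final; signal: fluorescence, ex 485 nm, em 525 nm; evaluation: percent inhibition as loss of matrix-bound fibronectin fluorescence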
# PglD inh: blocks C. jejuni PglD acetyltransferase activity; purified PglD enzyme, DTNB colorimetric CoA detection; inhibition, % at 12.5 µM; 360,000 tested, 0.098% active; AID 602405; in the data active = inhibition above about 16%, passing the limit was not always enough
# * marks the source's active call; other numbers are inactive results; · = no result given; ! = not active in a repeat; [ ] = another dose, or the depositor's remark. A selection: hits, their analogues and other compounds. The true share with any hit is near 3.5%.
SMILES,DENV2 CPE rescue,Env fusion inh,Ecoli rRNA inh,PGC1a acetyl inh,FN deposit inh,PglD inh
C[C@H](CO)N1C[C@H](C)[C@H](CN(C)Cc2ccncc2)Oc2ccc(NC(=O)Cc3ccccc3)cc2CC1=O,0,·,-1,-3,·,4
C[C@@H](Oc1ccccc1)c1nnn(Cc2ccccc2)c1-c1c([C@@H](C)Oc2ccccc2)nnn1Cc1ccccc1,-3,73*,6,·,-12,·
COc1ccc(NC(=O)Nc2ccc3c(c2)CC(=O)N([C@H](C)CO)C[C@H](C)[C@@H](CN(C)Cc2ccc4c(c2)OCO4)O3)cc1,8,2[16.7 µM],0,-8,·,-5
CO[C@@H]1CN(C)C(=O)c2ccc(NC(=O)c3cccc(F)c3)cc2OC[C@H](C)N(C)C[C@H]1C,37*,·,-1,-11,4,1
O=C(C[C@@H]1CC[C@@H](NS(=O)(=O)c2ccc(F)cc2)[C@@H](CO)O1)NC1CCC1,10,1[16.7 µM],0,-9,·,-4
C=C1C(=O)O[C@@H]2[C@H]3O[C@]3(C)CC/C=C(\C)CC[C@@H]12,-6,23,·,·,-7,0
COc1ccc(CNCCC(c2ccccc2)c2ccc3c(c2)OCO3)cc1 (centres undefined),-6,·,-59,-11,·,4
O=C(Nc1ccncc1)C1COc2ccccc2O1 (centres undefined),·,·,·,-14,·,1
CN(C)CCCNC(CC(=O)Nc1cccc([N+](=O)[O-])c1)C(=O)O (centres undefined),48*,·,13,-7,15,-36
C[C@H](NC(=O)C[C@@H]1C[C@@H]2c3cc(NC(=O)NC4CCCC4)ccc3O[C@@H]2[C@@H](CO)O1)c1ccccc1,8,-11[16.7 µM],2,-6,-5,-1
COc1ccc(C(=O)OCc2c(-c3cccc(OC)c3)ncc3ccccc23)cc1,22*,-4,0,-3,8,1
Cc1ccc(CN2CCN(CCCc3ccccc3)CC2CCO)cc1 (centres undefined),2,4,7,-5,-17,-3
O=C(C[C@@H]1CC[C@H]2[C@@H](COC[C@H](O)CN2Cc2ccc(Cl)cc2)O1)NCc1ccccc1Cl,-7,·,-35,-7,2,3
O=C(OCc1nnc(-c2ccccc2)o1)C1=COCCO1,·,·,·,61*,·,1
C[C@H]1CN([C@@H](C)CO)C(=O)Cc2cc(NS(=O)(=O)c3ccc(F)cc3)ccc2O[C@@H]1CN(C)S(=O)(=O)c1cccs1,·,-8[16.7 µM],-1,1,·,-1
C[C@H]1CCCCO[C@H](CN(C)C(=O)Cc2ccccc2)[C@@H](C)CN([C@@H](C)CO)C(=O)c2cc(NS(=O)(=O)c3ccc(Cl)cc3)ccc2O1,28*,25[16.7 µM],0,6,-7,-1
COc1ccccc1Oc1ccc2c(c1)C(=O)N(c1ccc(C)cc1)C2=O,·,·,·,104*,·,·
Cc1ccc(NS(=O)(=O)c2ccc(C(=O)N3CCN(c4ncccn4)CC3)cc2)cc1,-10,32,-28,-2,0,·
CO[C@H]1CN(C)C(=O)c2cc(NC(=O)c3cnccn3)ccc2OC[C@H](C)N(CC2CC2)C[C@@H]1C,35*,·,-1,7,8,·
CCCC#Cc1cnc2c(c1)C(=O)N([C@H](C)CO)C[C@@H](C)[C@H](CN(C)C)O2,4,-9[16.7 µM],6,-3,-6,0
O=C(C[C@@H]1C[C@H]2c3cc(NC(=O)Nc4ccccc4F)ccc3O[C@H]2[C@H](CO)O1)NC1CCCC1,-11,21[16.7 µM],-8,-16,9,4
CNC[C@@H]1Oc2ncc(-c3cccc(F)c3)cc2C(=O)N([C@@H](C)CO)C[C@@H]1C,25*,-14[16.7 µM],0,-7,-7,-2
CCC(=O)Nc1ccc2c(c1)C(=O)N(C)C[C@H](OC)[C@@H](C)CN[C@@H](C)CO2,9,·,1,16,-7,0
Cc1sc2nc(C3CC3)nc(SCC(=O)N3CCCc4ccccc43)c2c1C,4,2,8,·,3,·
COc1cccc(NC(=O)Nc2ccc3c(c2)OC[C@@H](C)N(CC2CC2)C[C@@H](C)[C@H](OC)CN(C)C3=O)c1,·,·,-1,-18,3,·
SMILES,DENV2 CPE rescue,Env fusion inh,Ecoli rRNA inh,PGC1a acetyl inh,FN deposit inh,PglD inh
CC(C)Cn1c(N)c(C(=O)COC(=O)c2ccc3c(c2)OCCO3)c(=O)n(C)c1=O,·,35,·,-7,1,0
COc1ccc(S(=O)(=O)Nc2ccc3c(c2)C(=O)N([C@H](C)CO)C[C@@H](C)[C@@H](CN(C)C(=O)NC(C)C)O3)cc1,·,-15[16.7 µM],4,5,·,·
CS(=O)(=O)N1CCN(c2ccccc2NC(=O)C(c2ccccc2)c2ccccc2)CC1,·,71*,·,-10,·,-3
C[C@@H]1CN([C@@H](C)CO)C(=O)c2cc(C3=CCCCC3)cnc2O[C@@H]1CN(C)Cc1cccnc1,20*,2[16.7 µM],4,0,0,-2
CCCN1C[C@@H](C)[C@@H](OC)CN(C)C(=O)c2ccc(NC(=O)c3cnccn3)cc2OC[C@@H]1C,22*,·,2,-5,0,-4
O=C(C[C@H]1C[C@@H]2c3cc(NS(=O)(=O)c4ccc(F)cc4)ccc3O[C@@H]2[C@@H](CO)O1)N1CCc2ccccc2C1,7,15[16.7 µM],-28,50*,2,0
Cc1cccc(OCCn2c(=O)n(C)c3ccccc32)c1,69*,-28,-37,-14,3,0
Cc1cccc(-c2ccc([C@@H]3[C@H](CO)N4CCCCN(S(=O)(=O)c5cccc(C)c5)C[C@@H]34)cc2)c1,23*,·,-28*,-12,·,-1
COc1ccc2nc(N3C(=O)C(O)=C(C(=O)c4ccco4)C3c3ccc(C)o3)sc2c1 (centres undefined),-2,·,-5,·,-7,·
COC(=O)C1=C(C)N(C)C(=NCc2ccc(OC)cc2)NC1c1ccc(F)cc1 (centres undefined),50*,8,13,·,6,·
C[C@H](CO)N1C[C@H](C)[C@@H](CN(C)C(=O)CN(C)C)Oc2ncc(C#Cc3cccnc3)cc2C1=O,0,4[16.7 µM],5,2,·,4
COc1ccc(S(=O)(=O)N(C)C[C@H]2Oc3ncc(/C=C/c4ccccc4)cc3C(=O)N([C@H](C)CO)C[C@H]2C)cc1,4,-8[16.7 µM],-3,5,-20,-17
c1ccc(-c2ccc3c(c2)c2c4n3CCN=C4CCC2)cc1,·,60*,·,1,1,6
Cc1cc(OCC(=O)NC(Cc2c[nH]c3ccc(O)cc23)C(=O)O)c2c(C)c(C)c(=O)oc2c1 (centres undefined),94*,·,-7,0,·,3
C[C@H](CO)N1C[C@H](C)[C@H](CN(C)S(=O)(=O)c2ccc(F)cc2)Oc2cc(C3=CCCCC3)ccc2S1(=O)=O,2,42[16.7 µM],5,-19,·,3
O=C(Nc1ccccc1F)N[C@@H]1CC[C@@H](CCNC(=O)C2CCCC2)O[C@H]1CO,39*,13[16.7 µM],2,-3,-8,0
CCCCCCNC(=O)O[C@H]1Cn2c(=O)n(CCCCCC)c(=O)n2[C@@H]2CN(S(=O)(=O)c3ccc(C)cc3)C[C@]12O,-7,8,7,·,-9,1
COc1ccc(CCNC(=O)c2cnc3scc(C)n3c2=O)cc1OC,75*,36,-10,1,0,8
